Data published in ChEMBL document CHEMBL4433218, “Behind the Mirror: Chirality Tunes the Reactivity and Cytotoxicity of Chloropiperidines as Potential Anticancer Agents” (ACS Med Chem Lett, 2019).
Activity calls are given as the source filed them. The calls are words filed in the database; no cut-off is given here.

Key:
DNA [1] = experiment: Induction of Escherichia coli pBR322 DNA cleavage in BPE buffer at 5 to 50 uM incubated for 2 hrs by electrophoresis method; format: nucleic-acid assay
Method in brief: (§1)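 Supercoiled pBR322 plasmid (120 ng) incubated with compound at 5 and 50 μM in BPE buffer, 37 °C. Dilutions freshly made in water from 10 mM DMSO stock and added to DNA immediately. Supercoiled, open circular and linear forms resolved on 1% agarose in TAE and stained with GelRed.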

DNA [2] = experiment: Induction of Escherichia coli pBR322 DNA cleavage in BPE buffer at 5 to 50 uM incubated for 18 hrs by electrophoresis method; format: nucleic-acid assay; method in brief: as §1
HCT-15 = experiment: Cytotoxicity against human HCT15 cells assessed as reduction in cell viability incubated for 72 hrs by MTT assay; format: functional, cell-based; conditions: HCT-15, 72 h
Method in brief: (§2)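 Cell lines kept in log phase at 37 °C, 5% CO2 in RPMI-1640 with 10% fetal calf serum, penicillin 50 units/mL, streptomycin 50 μg/mL, 2 mM L-glutamine. Compounds dissolved in DMSO and added to medium at 0.5% final solvent. Treatment 72 h. Viability read by MTT. IC50 calculated.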

2008 = experiment: Cytotoxicity against human 2008 cells assessed as reduction in cell viability incubated for 72 hrs by MTT assay; format: functional, cell-based; conditions: Homo sapiens, 2008, 72 h; method in brief: as §2
BXPC-3 = experiment: Cytotoxicity against human BxPC3 cells assessed as reduction in cell viability incubated for 72 hrs by MTT assay; format: functional, cell-based; conditions: BXPC-3, 72 h; method in brief: as §2
[3] = Stability in pH 7.4 PBS buffer incubated for 1 hr by UPLC-MS analysis; format: physicochemical; conditions: pH 7.4, 1 h
[4] = Permeability across PVDF membrane in PBS buffer of pH 7.4 at 500 uM incubated for 1 hr by UPLC-MS based PAMPA assay; format: ADME; conditions: pH 7.4, 1 h
Method in brief: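 Donor: 500 μM compound in PBS pH 7.4, made from 10 mM DMSO stock. Acceptor: PBS with 5% DMSO. Filter coated with 1% L-α-phosphatidylcholine in n-dodecane. 1 h at room temperature. Initial, donor and acceptor samples quantified by UPLC-MS (C18, 0.1% formic acid water/acetonitrile gradient) against 20 μM caffeine internal standard. Membrane fraction taken by difference. Unreacted and reacted species summed.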

[5] = biological target: DNA topoisomerase 2-alpha (Homo sapiens) (UniProt P11388); experiment: Inhibition of human DNA topoisomerase-2alpha mediated decatenation using kinetoplast DNA as substrate at 5 to 50 uM incubated for 2 to 18 hrs
Method in brief: (§3)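 Human topoisomerase IIα decatenation of kinetoplast DNA, run with a commercial kit. Substrate DNA incubated with compound at 37 °C for 2 and 18 h.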

[6] = Induction of dsDNA (unknown origin) alkylation in BPE buffer at 50 uM incubated for 2 hrs by ESI-MS analysis
Method in brief: (§4)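 Duplex oligodeoxynucleotide at 2 μM final, incubated with compound at 50 μM final in BPE buffer, 37 °C. Compound diluted in water from 10 mM DMSO stock just before use. Analysed by direct-infusion ESI-MS on an Orbitrap in 150 mM ammonium acetate. Adducts and abasic species assigned by mass, 6− charge state.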

[7] = Induction of dsDNA (unknown origin) alkylation in BPE buffer at 50 uM incubated for 18 hrs by ESI-MS analysis; method in brief: as §4
[8] = biological target: DNA topoisomerase 2-alpha (Homo sapiens) (UniProt P11388); experiment: Inhibition of human DNA topoisomerase-2alpha mediated decatenation using kinetoplast DNA as substrate at 50 uM incubated for 18 hrs; method in brief: as §3

Chain of DNA topoisomerase 2-alpha (Homo sapiens) (P11388 whole entry): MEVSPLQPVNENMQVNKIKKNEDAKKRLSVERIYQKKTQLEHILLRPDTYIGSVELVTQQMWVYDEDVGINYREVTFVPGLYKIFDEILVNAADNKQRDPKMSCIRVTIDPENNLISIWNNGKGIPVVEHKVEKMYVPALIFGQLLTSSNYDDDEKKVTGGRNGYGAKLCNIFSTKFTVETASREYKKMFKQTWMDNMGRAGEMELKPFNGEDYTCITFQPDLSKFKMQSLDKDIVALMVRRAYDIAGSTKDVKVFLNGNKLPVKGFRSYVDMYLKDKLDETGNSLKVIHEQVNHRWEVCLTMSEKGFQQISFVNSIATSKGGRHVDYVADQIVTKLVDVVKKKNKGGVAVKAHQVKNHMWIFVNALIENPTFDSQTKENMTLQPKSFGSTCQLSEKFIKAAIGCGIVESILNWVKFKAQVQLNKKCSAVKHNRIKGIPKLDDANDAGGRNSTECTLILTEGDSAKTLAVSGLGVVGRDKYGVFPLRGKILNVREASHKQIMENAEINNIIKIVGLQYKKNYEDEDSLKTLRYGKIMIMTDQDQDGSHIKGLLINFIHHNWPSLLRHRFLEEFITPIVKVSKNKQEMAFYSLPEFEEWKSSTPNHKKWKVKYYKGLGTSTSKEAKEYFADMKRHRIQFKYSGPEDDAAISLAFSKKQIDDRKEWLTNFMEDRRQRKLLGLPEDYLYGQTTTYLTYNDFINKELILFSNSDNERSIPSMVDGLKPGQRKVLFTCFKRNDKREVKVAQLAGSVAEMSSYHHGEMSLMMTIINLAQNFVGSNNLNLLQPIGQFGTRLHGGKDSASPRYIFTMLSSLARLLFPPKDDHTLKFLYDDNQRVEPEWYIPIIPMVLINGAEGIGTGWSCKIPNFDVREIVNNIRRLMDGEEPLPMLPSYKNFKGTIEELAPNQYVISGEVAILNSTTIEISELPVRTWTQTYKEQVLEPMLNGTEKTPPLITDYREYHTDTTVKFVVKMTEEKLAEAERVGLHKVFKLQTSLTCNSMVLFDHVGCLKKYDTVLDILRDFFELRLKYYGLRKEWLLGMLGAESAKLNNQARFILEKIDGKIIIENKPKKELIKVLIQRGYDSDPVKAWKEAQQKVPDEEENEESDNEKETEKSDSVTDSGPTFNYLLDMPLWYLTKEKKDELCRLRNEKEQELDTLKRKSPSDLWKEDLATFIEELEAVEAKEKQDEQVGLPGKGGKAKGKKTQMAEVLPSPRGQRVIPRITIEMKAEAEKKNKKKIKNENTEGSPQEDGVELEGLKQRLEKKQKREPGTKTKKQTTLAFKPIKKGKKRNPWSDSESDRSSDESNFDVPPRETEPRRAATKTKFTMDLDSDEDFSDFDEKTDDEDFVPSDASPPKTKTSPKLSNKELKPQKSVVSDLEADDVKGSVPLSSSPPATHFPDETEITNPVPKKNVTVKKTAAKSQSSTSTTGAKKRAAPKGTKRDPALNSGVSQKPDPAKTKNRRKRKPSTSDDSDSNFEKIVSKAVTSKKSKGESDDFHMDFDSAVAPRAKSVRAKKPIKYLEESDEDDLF

SMILES | Activity (DNA [1]) | Activity (DNA [2]) | IC50 (HCT-15) | IC50 2008 | IC50 (BXPC-3) | Stability [3] | permeability [4] | inhibition [5] | Activity [6] | Activity [7] | inhibition [8]
CCCCN1CCC[C@@H](Cl)C1 | inactive | Active | 5640 nM | 4600 nM | 274 nM | Stable | Permeable | inactive | – | – | –
CCCCN1CCCC(Cl)C1 (racemic) | inactive | Active | 474 nM | 329 nM | 57 nM | Stable | – | – | inactive | Active | –
CCCCN1CCC[C@H](Cl)C1 | inactive | Active | 181 nM | 102 nM | 7 nM | Stable | Permeable | inactive | – | – | –
CC1(C)CC(Cl)CN(Cc2ccccc2)C1 (racemic) | inactive | Active | 300 nM | 107 nM | 6 nM | Stable | Impermeable | – | – | – | Active
O=C(O)CCCc1ccc(N(CCCl)CCCl)cc1 [CHLORAMBUCIL] | inactive | Active | 49700 nM | 12500 nM | 75300 nM | – | – | – | – | – | –
CCCCN1CC(Cl)CC(C)(C)C1 (racemic) | inactive | Active | 254 nM | 174 nM | 24 nM | Stable | Impermeable | – | Active | Active | Active
